# Tested on: Bacillus subtilis
# Assay: Antibacterial activity against Bacillus subtilis ATCC 6633 after 24 hrs by serial dilution technique
# Assay type: functional
# Conditions: ATCC 6633, 24 h
row,Structure (SMILES),MIC
1,COc1cc(OC(C)=O)c2c(c1O)C(=O)c1cc(C)c(OC(C)=O)cc1C2=O,50 µM
2,COC1=CC(=O)c2c(O)c3c(c(O)c2C1=O)C[C@](C)(O)[C@H](OC(C)=O)[C@H]3O,> 200 µM
3,COc1cc(OC(C)=O)c2c(c1OC(C)=O)C(=O)c1cc(C)c(OC(C)=O)cc1C2=O,35 µM
4,COc1cc(O)c2c(c1OC(C)=O)C(=O)c1cc(C)c(OC(C)=O)cc1C2=O,> 200 µM
5,COC1=CC(=O)c2c(O)c3c(c(O)c2C1=O)C[C@](C)(O)[C@H](O)[C@H]3O [BOSTRYCIN],3.12 µM

# Tested on: Bacillus cereus
# Assay: Antibacterial activity against Bacillus cereus ACCC 11077 after 24 hrs by serial dilution technique
# Assay type: functional
# Conditions: ACCC 11077, 24 h
row,Structure (SMILES),MIC
1,COc1cc(OC(C)=O)c2c(c1O)C(=O)c1cc(C)c(OC(C)=O)cc1C2=O,> 200 µM
2,COC1=CC(=O)c2c(O)c3c(c(O)c2C1=O)C[C@](C)(O)[C@H](OC(C)=O)[C@H]3O,3.12 µM
3,COc1cc(OC(C)=O)c2c(c1OC(C)=O)C(=O)c1cc(C)c(OC(C)=O)cc1C2=O,140 µM
4,COc1cc(O)c2c(c1OC(C)=O)C(=O)c1cc(C)c(OC(C)=O)cc1C2=O,> 200 µM
5,COC1=CC(=O)c2c(O)c3c(c(O)c2C1=O)C[C@](C)(O)[C@H](O)[C@H]3O [BOSTRYCIN],3.12 µM

# Tested on: Micrococcus luteus
# Assay: Antibacterial activity against Micrococcus luteus ATCC 49732 after 24 hrs by serial dilution technique
# Assay type: functional
# Conditions: ATCC 49732, 24 h
row,Structure (SMILES),MIC
1,COc1cc(OC(C)=O)c2c(c1O)C(=O)c1cc(C)c(OC(C)=O)cc1C2=O,> 200 µM
2,COC1=CC(=O)c2c(O)c3c(c(O)c2C1=O)C[C@](C)(O)[C@H](OC(C)=O)[C@H]3O,> 200 µM
3,COc1cc(OC(C)=O)c2c(c1OC(C)=O)C(=O)c1cc(C)c(OC(C)=O)cc1C2=O,140 µM
4,COc1cc(O)c2c(c1OC(C)=O)C(=O)c1cc(C)c(OC(C)=O)cc1C2=O,200 µM
5,COC1=CC(=O)c2c(O)c3c(c(O)c2C1=O)C[C@](C)(O)[C@H](O)[C@H]3O [BOSTRYCIN],100 µM

# Tested on: Staphylococcus aureus
# Assay: Antibacterial activity against Staphylococcus aureus ATCC 27154 after 24 hrs by serial dilution technique
# Assay type: functional
# Conditions: ATCC 27154, 24 h
row,Structure (SMILES),MIC
1,COc1cc(OC(C)=O)c2c(c1O)C(=O)c1cc(C)c(OC(C)=O)cc1C2=O,> 200 µM
2,COC1=CC(=O)c2c(O)c3c(c(O)c2C1=O)C[C@](C)(O)[C@H](OC(C)=O)[C@H]3O,> 200 µM
3,COc1cc(OC(C)=O)c2c(c1OC(C)=O)C(=O)c1cc(C)c(OC(C)=O)cc1C2=O,> 140 µM
4,COc1cc(O)c2c(c1OC(C)=O)C(=O)c1cc(C)c(OC(C)=O)cc1C2=O,> 200 µM
5,COC1=CC(=O)c2c(O)c3c(c(O)c2C1=O)C[C@](C)(O)[C@H](O)[C@H]3O [BOSTRYCIN],1.56 µM

# Tested on: Micrococcus
# Assay: Antibacterial activity against Micrococcus tetragenus ATCC 13623 after 24 hrs by serial dilution technique
# Assay type: functional
# Conditions: ATCC 13623, 24 h
row,Structure (SMILES),MIC
1,COc1cc(OC(C)=O)c2c(c1O)C(=O)c1cc(C)c(OC(C)=O)cc1C2=O,> 200 µM
2,COC1=CC(=O)c2c(O)c3c(c(O)c2C1=O)C[C@](C)(O)[C@H](OC(C)=O)[C@H]3O,3.12 µM
3,COc1cc(OC(C)=O)c2c(c1OC(C)=O)C(=O)c1cc(C)c(OC(C)=O)cc1C2=O,> 140 µM
4,COc1cc(O)c2c(c1OC(C)=O)C(=O)c1cc(C)c(OC(C)=O)cc1C2=O,200 µM
5,COC1=CC(=O)c2c(O)c3c(c(O)c2C1=O)C[C@](C)(O)[C@H](O)[C@H]3O [BOSTRYCIN],3.12 µM

# Tested on: Escherichia coli
# Assay: Antibacterial activity against Escherichia coli ATCC 25922 after 24 hrs by serial dilution technique
# Assay type: functional
# Conditions: ATCC 25922, 24 h
row,Structure (SMILES),MIC
1,COc1cc(OC(C)=O)c2c(c1O)C(=O)c1cc(C)c(OC(C)=O)cc1C2=O,> 200 µM
2,COC1=CC(=O)c2c(O)c3c(c(O)c2C1=O)C[C@](C)(O)[C@H](OC(C)=O)[C@H]3O,> 200 µM
3,COc1cc(OC(C)=O)c2c(c1OC(C)=O)C(=O)c1cc(C)c(OC(C)=O)cc1C2=O,> 140 µM
4,COc1cc(O)c2c(c1OC(C)=O)C(=O)c1cc(C)c(OC(C)=O)cc1C2=O,> 200 µM
5,COC1=CC(=O)c2c(O)c3c(c(O)c2C1=O)C[C@](C)(O)[C@H](O)[C@H]3O [BOSTRYCIN],1.56 µM

# Tested on: Vibrio anguillarum
# Assay: Antibacterial activity against Vibrio anguillarum ATCC 19019 after 24 hrs by serial dilution technique
# Assay type: functional
# Conditions: ATCC 19019, 24 h
row,Structure (SMILES),MIC
1,COc1cc(OC(C)=O)c2c(c1O)C(=O)c1cc(C)c(OC(C)=O)cc1C2=O,> 200 µM
2,COC1=CC(=O)c2c(O)c3c(c(O)c2C1=O)C[C@](C)(O)[C@H](OC(C)=O)[C@H]3O,> 200 µM
3,COc1cc(OC(C)=O)c2c(c1OC(C)=O)C(=O)c1cc(C)c(OC(C)=O)cc1C2=O,140 µM
4,COc1cc(O)c2c(c1OC(C)=O)C(=O)c1cc(C)c(OC(C)=O)cc1C2=O,> 200 µM
5,COC1=CC(=O)c2c(O)c3c(c(O)c2C1=O)C[C@](C)(O)[C@H](O)[C@H]3O [BOSTRYCIN],0.39 µM

# Tested on: Vibrio parahaemolyticus
# Assay: Antibacterial activity against Vibrio parahaemolyticus ATCC 17802 after 24 hrs by serial dilution technique
# Assay type: functional
# Conditions: ATCC 17802, 24 h
row,Structure (SMILES),MIC
1,COc1cc(OC(C)=O)c2c(c1O)C(=O)c1cc(C)c(OC(C)=O)cc1C2=O,> 200 µM
2,COC1=CC(=O)c2c(O)c3c(c(O)c2C1=O)C[C@](C)(O)[C@H](OC(C)=O)[C@H]3O,> 200 µM
3,COc1cc(OC(C)=O)c2c(c1OC(C)=O)C(=O)c1cc(C)c(OC(C)=O)cc1C2=O,> 140 µM
4,COc1cc(O)c2c(c1OC(C)=O)C(=O)c1cc(C)c(OC(C)=O)cc1C2=O,> 200 µM
5,COC1=CC(=O)c2c(O)c3c(c(O)c2C1=O)C[C@](C)(O)[C@H](O)[C@H]3O [BOSTRYCIN],3.12 µM

# Tested on: A549
# Assay: Cytotoxicity against human A549 cells by MTT assay
# Assay type: functional, cell-based
# Conditions: not given
# How it was run: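 A549 human lung cancer cells, MTT read-out, mitomycin as positive control; IC50 reported in μM.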
row,Structure (SMILES),IC50
1,COC1=CC(=O)c2c(O)c3c(c(O)c2C1=O)C[C@](C)(O)[C@H](OC(C)=O)[C@H]3O,2.72 µM
2,COc1cc(OC(C)=O)c2c(c1OC(C)=O)C(=O)c1cc(C)c(OC(C)=O)cc1C2=O,> 50 µM

# Tested on: Staphylococcus albus
# Assay: Antibacterial activity against Staphylococcus albus ATCC 8799 after 24 hrs by serial dilution technique
# Conditions: ATCC 8799, 24 h
row,Structure (SMILES),MIC
1,COc1cc(OC(C)=O)c2c(c1O)C(=O)c1cc(C)c(OC(C)=O)cc1C2=O,50 µM
2,COC1=CC(=O)c2c(O)c3c(c(O)c2C1=O)C[C@](C)(O)[C@H](OC(C)=O)[C@H]3O,> 200 µM
3,COc1cc(OC(C)=O)c2c(c1OC(C)=O)C(=O)c1cc(C)c(OC(C)=O)cc1C2=O,70 µM
4,COc1cc(O)c2c(c1OC(C)=O)C(=O)c1cc(C)c(OC(C)=O)cc1C2=O,> 200 µM
5,COC1=CC(=O)c2c(O)c3c(c(O)c2C1=O)C[C@](C)(O)[C@H](O)[C@H]3O [BOSTRYCIN],3.12 µM

# From ChEMBL document CHEMBL2046419, “Antibacterial anthraquinone derivatives from a sea anemone-derived fungus Nigrospora sp” (J Nat Prod, 2012)
